Source: PubChem (several laboratories)
Hits are enriched below; roughly 1.2% of the tested compounds scored in any of these assays.
MsrA inh: inhibitors of bovine MsrA; purified bovine MsrA, absorbance read-out; inhibition, % at 15.5 µM; 360,000 compounds, 0.75% hits; AID 651718
procasp7 counter: counter-screen: procaspase-7 (human) activation; activation, % at 8.5 µM; 330,000 compounds, 0.093% hits; P55210; recombinant procaspase-7, Ac-DEVD-pNA absorbance 405 nm; D23A/D198A/D206A triple mutant, cannot self-cleave; scale: DMSO 0, 5 µM enzyme 100;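 active = percent activation above the screen-wide mean plus 3 SD, cut at about 25% in these data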
Target sequence (P55210 whole entry D23A/D198A/D206A): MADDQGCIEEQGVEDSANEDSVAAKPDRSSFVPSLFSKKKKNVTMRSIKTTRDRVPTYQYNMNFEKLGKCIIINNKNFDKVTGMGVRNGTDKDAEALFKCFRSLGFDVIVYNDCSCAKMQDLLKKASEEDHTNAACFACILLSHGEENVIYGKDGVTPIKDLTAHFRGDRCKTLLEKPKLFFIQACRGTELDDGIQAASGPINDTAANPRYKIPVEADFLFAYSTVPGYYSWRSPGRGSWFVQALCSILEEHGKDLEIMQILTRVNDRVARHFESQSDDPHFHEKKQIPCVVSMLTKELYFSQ
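Assay system: Uncleavable procaspase-7 mutant enzyme; Input: 2 µM procaspase-7 mutant as dispensed; Also added: DEVD-pNA substrate; Medium: Zinc-free HEPES pH 7.4 with 300 mM NaCl, 0.01% Triton X-100; Timing: 1 h compound preincubation, 2 h substrate cleavage, 25 °C; Measured by: Epi-absorbance of released pNA at 405 nm, two timepoints.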
proCasp3 act: activates human procaspase-3 | activation, % at 8.5 µM | AID 463141 | recombinant procaspase-3 D3A, Ac-DEVD-pNA absorbance 405 nm | 330,000 compounds, 0.11% hits | P42574;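 active = activation above the mean of all tested compounds plus 3 SD, cut at about 21% in these data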
Target sequence (P42574 whole entry D9A/D28A/D175A): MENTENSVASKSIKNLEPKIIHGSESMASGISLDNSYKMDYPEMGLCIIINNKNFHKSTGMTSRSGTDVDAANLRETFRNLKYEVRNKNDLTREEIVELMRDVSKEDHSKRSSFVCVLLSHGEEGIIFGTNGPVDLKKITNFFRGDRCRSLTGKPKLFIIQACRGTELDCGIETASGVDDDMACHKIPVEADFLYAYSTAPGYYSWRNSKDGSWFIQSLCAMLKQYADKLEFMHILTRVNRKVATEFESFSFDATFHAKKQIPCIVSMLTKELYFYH
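assay system = Procaspase-3 D3A mutant | signal = absorbance at 405 nm, 0 and 120 min | times = 1 h preincubation plus 2 h reaction at 25 °C | repeats = single replicate | read-out = % activation between DMSO and enzyme-spiked controls | medium = Zinc-free HEPES saline buffer with Triton X-100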
MsrA act: activators of bovine methionine sulfoxide reductase A; purified bovine MsrA, absorbance read-out; activation, % at 10.6 µM; 360,000 compounds, 0.3% hits; AID 602163; in the data active = activation above about 7.5%
A1 inh: inhibitors of the anti-apoptotic protein A1, read as caspase activation | MEF A1-2A-BIM cells, Caspase-Glo 3/7 luminescence, 3 h; percent of clofoctol response, vehicle zero | caspase activation, % (test concentration not listed) | 330,000 compounds, 0.066% hits | AID 2462;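 active = over half of replicate activation scores above 10%, or exactly half above 10 with the replicate mean above 10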
MsrA conf: bovine MsrA inhibition, confirmed; shares compounds with MsrA inh; purified bovine MsrA, absorbance read-out; inhibition, % at 15.5 µM; 2,300 compounds, 41% hits;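 also: coupled to thioredoxin reductase with NADPH and selenocystamine and DMSO as substrate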
Each line names hits and unclear results; the compound was inactive in the other large screens (follow-up assays come after a bar, where shown). Rule as the data show it, unless noted: active = inhibition above about 4.5%; inactive = the rest.

O=C(Cc1cccs1)N/N=C/C=C/c1ccccc1[N+](=O)[O-]	none
CC1(C)CC(=O)C=C(Nc2cccc(F)c2)C1	none
CCN(CC)c1ccc(/C=N/NC(=O)c2ccc([N+](=O)[O-])cc2)cc1	none
C=CCn1c(SCC(=O)Nc2cc(C)on2)nc2ccccc21	none (no result: procasp7 counter, proCasp3 act, A1 inh)
COc1ccc(/C=N/N=C2\SCC(=O)N2c2c(C)n(C)n(-c3ccccc3)c2=O)cc1OC	MsrA inh 5.7 | MsrA conf inactive
COc1ccc2nc(NC(=O)c3ccco3)sc2c1	MsrA inh 4.7 | MsrA conf inactive
Cc1cc(C)c[n+](-c2[nH]c(=O)sc2/C=N/NC([S-])=Nc2ccccc2)c1	MsrA inh 4.9 | MsrA conf 6.2
C/C(=N\NC(=O)c1cccnc1)c1cccc([N+](=O)[O-])c1	none
O=C(O)C(=Cc1ccc([N+](=O)[O-])cc1)c1ccccc1	none (no result: procasp7 counter, proCasp3 act, MsrA act, A1 inh)
O=C1N/C(=C\c2ccc(O)cc2)C(O)=C1C=NCc1ccccc1	MsrA inh 4.9, A1 inh inconclusive | MsrA conf inactive
CC(C)(C)n1nnnc1C(c1ccccc1)N1CCN(c2c(Cl)cncc2Cl)CC1 (configuration not stated)	none (no result: procasp7 counter, proCasp3 act, A1 inh)
CSc1ccc(/C=N/NC(=O)c2ccccc2Cl)cc1	MsrA inh 5.8 | MsrA conf inactive
Cc1cc(C)nc(NC(=O)c2cnc3sccn3c2=O)n1	MsrA inh 5.5 | MsrA conf 4.7
COc1cccc(-c2cc(CNC(=O)[C@H]3O[C@@H](n4cnc(C(N)=O)n4)[C@H](O)[C@@H]3O)no2)c1	none (no result: procasp7 counter, proCasp3 act, MsrA act, A1 inh)
Oc1[nH]c2ccccc2c1C=NCC1CCCO1 (configuration not stated)	MsrA inh 6.0 | MsrA conf inactive
CN(C)c1cccc(NC2=CC(=[N+]3CCOCC3)CC(C)(C)C2)c1	MsrA inh 4.8 | MsrA conf 5.2
COc1ccc2cc3cc(C(=O)NCc4ccco4)oc3nc2c1	MsrA inh 4.8 | MsrA conf inactive
Cc1ccc(OCC(=O)N/N=C\c2ccc(-c3cccc(C(=O)O)c3)o2)c(C)c1	MsrA inh 5.3 | MsrA conf inactive
O=C1NC(=S)N/C1=C/C=C/c1ccccc1	MsrA inh 4.7 | MsrA conf inactive
CCc1noc(C)c1C(=O)N1CCN(S(=O)(=O)c2ccccc2C(F)(F)F)CC1	none
Cc1ccc(N/N=C2/CCCNC2=O)cc1	none
COc1ccc(CC(=O)N/N=C/c2ccc(-c3cccc(C(=O)O)c3)o2)cc1OC	MsrA inh 5.1 | MsrA conf inactive
CCN(CC)c1ccc(/C=N/NC(=O)Cc2cccs2)c(O)c1	MsrA inh 6.2 | MsrA conf inactive
CC(=O)Nc1ccc(/C=N/NC(=S)NC(C)C)cc1	MsrA inh 8.9 | MsrA conf inactive
Oc1ccccc1/C=N/n1c(COc2ccccc2)n[nH]c1=S	none
CCOC(=O)c1cnc2c(ccc3ccccc32)c1Cl	none
CCCCNC(=O)C1CC(=O)N(CCC(C)C)C1 (configuration not stated)	none
Cc1nn2c(=O)cc(CSc3ccccc3NC(=O)c3ccccc3)nc2s1	MsrA inh 17.3 | MsrA conf 13.1
CCOC(=O)[C@@H]1CSCCS(=O)(=O)N1Cc1ccc(C(F)(F)F)cc1	none (no result: procasp7 counter, proCasp3 act, MsrA act, A1 inh)
O=C(O)c1cc(N/N=C/c2ccc(OCc3ccccc3)cc2)ccc1Cl	none
Nc1ccc(-c2nc3ccc(N)cc3s2)cc1	MsrA inh 5.6 | MsrA conf 7.5
CCOc1cc(/C=N/N=C2/NC(=O)C(CC(=O)O)S2)ccc1OCc1ccccc1Cl (configuration not stated)	MsrA inh 6.8 | MsrA conf 4.8
C/C(=N\Nc1ccc([N+](=O)[O-])cc1[N+](=O)[O-])C(C)C(C)C (configuration not stated)	MsrA inh 16 | MsrA conf 14
COc1ccc(/C=C(\NC(=O)c2ccccc2)C(=O)N/N=C/c2ccncc2)cc1	MsrA inh 5.0 | MsrA conf 6.0
O=C(CN1CCN(Cc2ccccc2)CC1)N/N=C/C=C/c1ccco1	MsrA inh 5.8 | MsrA conf inactive
CCOC(=O)C(C(=O)OCC)C(C)(C)/C(C)=N\Nc1ccc([N+](=O)[O-])cc1[N+](=O)[O-]	none
COc1ccc2cc3cc(C(=O)NCc4ccccn4)oc3nc2c1	MsrA inh 8.0 | MsrA conf 5.6
COc1c(F)cccc1C1=CC(=O)C[C@H](c2ccc3c(c2)OCO3)C1	MsrA inh 7.1 | MsrA conf inactive
CCOC(=O)C1CSCCS(=O)(=O)N1Cc1ccccc1F (configuration not stated)	none (no result: procasp7 counter, proCasp3 act, MsrA act, A1 inh)
CCN(CC)CCN1C(=O)C(=O)/C(=C(/O)c2ccc(C)cc2)C1c1cccnc1 (configuration not stated)	MsrA inh 5.9 | MsrA conf inactive
CC(C)(Cc1ccccc1)/[N+]([O-])=C\c1ccccc1	A1 inh inconclusive
O=C(O)c1cccc(-c2ccc(/C=N/Nc3nn[nH]n3)o2)c1	MsrA inh 5.9 | MsrA conf 4.6
CCC1SC2=NC(C)=C(C(=O)OCCOC)C(c3ccc(C(=O)OC)cc3)N2C1=O (configuration not stated)	MsrA inh 4.9 | MsrA conf inactive
Nc1ccc(-c2nc3ccc(C(=O)O)cc3s2)cc1	MsrA inh 5.9 | MsrA conf 7.2
c1ccc2c(c1)nc(N1CCOCC1)c1nnnn12	MsrA inh 7.5 (no result: A1 inh) | MsrA conf 14
O=C(Nc1ccccc1)OC[C@@H]1CSCCS(=O)(=O)N1	none (no result: procasp7 counter, proCasp3 act, MsrA act, A1 inh)
CN(CC(=O)Nc1ccc(N2CCOCC2)cc1)C(=O)Cc1ccccc1	MsrA inh 5.3 | MsrA conf inactive
O=C(O)CC1S/C(=N/N=C/c2ccc(-c3ccccc3[N+](=O)[O-])o2)NC1=O (configuration not stated)	MsrA inh 4.9 | MsrA conf inactive
CCOC(=O)CSc1nc2sc3c(c2c(=O)n1-c1ccc(OC)cc1)CCN(C)C3	none (no result: procasp7 counter, proCasp3 act)
Cc1cc(C)c(C)c(S(=O)(=O)N2CCC(C(=O)Nc3ccncc3)CC2)c1C	none
CC1(C)CC(N2CCN(c3ccccc3)CC2)=CC(=[N+]2CCCC2)C1	MsrA inh 5.5 | MsrA conf 5.0
Oc1ccc(/C=N/Nc2ccc(Cl)nn2)cc1O	MsrA inh 4.9 | MsrA conf inactive
O=C(O)c1ccc(NS(=O)(=O)c2ccc3c(c2)C(=O)c2ccccc2C3=O)cc1	MsrA inh 24 | MsrA conf 15
O=C1NC(N2CCOCC2)=N/C1=C/c1ccc2c(c1)OCO2	MsrA inh 4.9 | MsrA conf inactive
COc1cc(OC)c(OC)cc1/C=N/NC(=O)c1cnccn1	MsrA inh 6.2 | MsrA conf inactive
COC(=O)C1=C(C)OC(N)=C(C#N)C1c1ccco1 (configuration not stated)	none
O=C(N/N=C/c1ccncc1)c1ccc(NS(=O)(=O)c2cccs2)cc1	none
N#CC(c1ccccc1O)N1N=C(c2ccccc2)CC1c1ccccc1 (configuration not stated)	none
